{
  "source": "paper PMC3863817",
  "about": "(Scientific Reports, 2013)",
  "key": {"KB cells": {"system": "KB cells", "assay": "Measurement of cellular ATP levels", "format": "cell-based, human", "settings": "positive control, 1 μM for 4 h", "in_short": "(§1)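 Cells plated at 2 × 10^5 per well and grown 1 day. They were exposed to 20 μM test compound for 4, 8, 16 or 24 h, or to rotenone (1 μM, 4 h) as positive control, at 37°C. KB cells were in folic acid-depleted RPMI-1640 and COS7 in DMEM, each with 10% FBS. Harvested cells were lysed in 1% TCA/4 mM EDTA for 20 min on ice, then Tris (pH 7.4). ATP was read with a bioluminescent kit on a chemiluminometer.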"}, "COS7 cells": {"system": "COS7 cells", "assay": "Measurement of cellular ATP levels", "format": "cell-based, African green monkey", "settings": "positive control, 1 μM for 4 h", "in_short": "as §1"}},
  "data": [
    {"smiles": "C=C(C)[C@H]1Cc2c(ccc3c2O[C@@H]2COc4cc(OC)c(OC)cc4[C@@H]2C3=O)O1", "note": "[rotenone]", "values": [
      {"measurement": "Cellular ATP level, in words", "setting": "KB cells", "result": "induce a decrease in cellular ATP level"},
      {"measurement": "Cellular ATP level, in words", "setting": "COS7 cells", "result": "induce a decrease in cellular ATP level"}
    ]}
  ]
}
